We go through 75 variants from the RNAGym collection of RNA variant scans (doi:10.1126/science.aae0568).

Fewer inactive variants are shown than the library holds. Some results are limits rather than exact numbers.

B1: tRNA (parent)
chain: GUUCCGUUGGCGUAAUGGUAACGCGUCUCCCUCCUAAGGAGAAGACUGCGGGUUCGAGUCCCGUACGGAACG

This data set covers variants of B1. The data set can be described thus: yeast fitness relative to wild type (ratio to wild type); higher = fitter; tRNA-Arg(CCU), competitive growth, 37 C, YPD. An outline of the steps: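 Start and end populations of a pooled competition were compared by 100-nucleotide paired-end sequencing of gene amplicons. The Saccharomyces cerevisiae strains carried tRNA-Arg(CCU) gene variants at the native genomic locus, synthesised with a 3% per-site mutation rate at 69 sites, and competed in YPD at 37°C for 24 hours in six parallel replicates. Darwinian fitness relative to wild type was based on the change in genotype frequencies. Genotypes required ≥ 100 starting reads, and estimates < 0.5 were set to 0.5.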
As to GUUCCGUUGGCGUAAUGGUAUCGCGUCUCCCUCCUAAGGAGAAGACUGCGGGUUCGAGUCCCGUACGGAACG, the yeast fitness is 0.861. The result for GUUCCGUUGGCGUAAUGGUAGCGCGUCUCCCUCCUAAGGAGAAGACUGCGGGUUCGAGUCCCCUACGGAACG reads 0.73; that for GUUCCGUUGGCGUAAUGGUAGCGCGUCUCCCUCCUAAGGAGAAGACUGCGGGUUCGAGUCCCAUACGGAACG, 0.863. The result for GUUCCGUUGGCGUAAUGGUAGCGCGUCUCCCUCCUAAGGAGAAGACUGCGGGUUCUACUCCCGUACGGUACG reads at most 0.5; that for GUUCCGUUGGCGUAAUGGUAUCGCGUCUCCCUCCUAUGGAGAAGACUGCGGGUUCGAGUCCCGUCUGGAACG, at most 0.5.

As to GUUCCGUUGGCGUAAUGGUAGCGCGUCUCCCUCCUAAGCAGCAGACUGCGGGUUCGAGUCCCGUACGGAACG, the yeast fitness stood at 0.563. With GUUCCGUUGGCGUAAUGGUAUCGCGUCUCCCUCCUUAGGAGAAGUCUGCGGGUUCGAGUCCCGUUCGGAUCG, the yeast fitness is 0.624.

GUUCCGUUGGCGUAAUGGUAGCGCGUCUCCCUCCUAAGCAGAAGAAUGCGGGUUCGAGUCCCGUACGGAACG: the yeast fitness was found to be 0.881. The result for GUUCCGUUGGCGUAAUGGUAGCGCGUCUCCCUCCUAAGGAGAAGACUGCGGGCUCGCGUCCCGUACGGUACG reads 0.597; that for GUUCCGUUGGCGUAAUGGUAGCGCGUCUCCCUCCUAAGGACAAGUCUGCGGGUUCGAGUCCCGUACGGAACG, 0.546.

As for GUUCCGUUGGCGUAAUGGUAUCGCGUCUCCCUCCUCACGAGAAGACUGCGGGUUCGAGUCCCGUACGGAACG, the yeast fitness is at most 0.5. Turning to GUUCCGUUGGCGUAAUGGUAGCGCGUCUCCCUCCUAAGGAGAAGACUGCGGGUUCGAGACCCGUACGGAACG, the yeast fitness stood at 0.835.

Regarding GUUCCGUUGGCGUAAUGGUAGCGCGUCUCCCUCCUAAGGAGAAGACUGCGGCUUCGAGUCCCGUACGGAACG, the yeast fitness is 0.639. Consider GUUCCGUUGGCGUAAUGGUAGCGCGUCUCCCUCCUAAGGAGAAAUCUGCGGGUUCGAGUCCCGUACGGAACG, for which the yeast fitness stood at 0.914. In the case of GUUCCGUUGGCGUAAUGGUAGCGCGUCUCCCUCCUAAGGAGAAGACUCCGGGUUCGGGUCCCAUACGGAACG, the yeast fitness was at most 0.5. Consider GUUCCGUUGGCGUAAUGGUAUCGCGUCUCCCUCCUAUGGAGAAGACUGCGGGUUCGAGUCCCGUCCGGAACG, for which the yeast fitness came to 0.672. As for GUUCCGUUGGCGUAAUGGUAGCGCGCGUCCCUCCUAAGGAGAAGACUCCGGGUUCGAGUCCCGUACGGAACG, the yeast fitness was at most 0.5. Take GUUCCGUUGGCGUAAUGGUAGCGCGUCUCCCUCCUAAGGAGAAGACUGCGGGUGCGAGUCCCGUACGGAACG: the yeast fitness was 0.575. Then GUUCCGUUGGCGUAAUGGUAGCGCGUCUCCCUCCUAAGGAGAAGACUGCGGGUCCGAGUCCCGUACGGAACG, with 0.937; and GUUCCGUUGGCGUAAUGGUAGCGCGUCUCCCUCCUAAGGAGAAGACUGCGGGUACGAGUCCCGUACGGAACG, with 0.575. As to GUUCCGUUGGCGUAAUGGUAGCGCGUCCCCCUCCUAAGGAGAAGACUGCGGGUUCGAGUCCCGUGCGGAACG, the yeast fitness was found to be 0.779. For GUUCCGUUGGCGUAAUGGUAGCGCGUCUCCCUCCUAAGGAGAAGACUGCGGGGUCGAGUCCCGUACGGAACG, the yeast fitness is 0.647. The result for GUUCCGUUGGCGUAAUGGUAGCGCGUCUCCCUCCUAAGGAGAAGACUGCGGGUUCGAGGCCCGCUCGGAACG reads 0.586.

Take GUUCCGUUGGCGUAAUGGUAGCGCGUCUCCCUCCUAAGGACAAGACUGCGGGUUCGAGUCCCGUACGGUACG: the yeast fitness is 0.682. Then GUUCCGUUGGCGUAAUGGUAUCGCGUCUCCCUCCUGAGGCGAAGACUGCGGGUUCGAGUCCCGUACGGUACG, with at most 0.5; and GUUCCGUUGGCGUAAUGGUAUCGCGUCUCCCUCCUUAGGAGAAGACUGUGGCUUCGAGUCCAGUACAGAACG, with 0.616; and GUUCCGUUGGCGUAAUGGUAGCGCGUCUCCCUCCUAAGGAGAAGACCGCGGGUUCGAGUCCCGUCCGGAACG, with 0.63. The result for GUUCCGUUGGCGUAAUGGUAUCGCGUCUCCCUCCUGAGGAGAAGCCUGCGGGUUCGAGUCCCGUACGGAACG reads 0.581; that for GUUCCGUUGGCGUAAUGGUAGCGCGUCUCCCUCCUAAGGAGAAGACUGCAGGUUUGAGUCCCGUACGGAACG, 0.533.

Take GUUCCGUUGGCGUAAUGGUAUCGCGUCUCCCUCCUAGGGAGAAGACUGCGGGUUCGAGUCCCGUACGGAACG: the yeast fitness was 0.664. Then GUUCCGUUGGCGUAAUGGUAGCGCGUCUCCCUCCCAAGGAGAAGACUGCGGGUUCGAGUCCCGUACGGAACG, with 0.728. The result for GUUCCGUUGGCGUAAUGGUAGCGCGUCUCCCUCCAAAGGAGAAGACUGCGGGUUCGAGUCCCGUACGGAACG reads 0.674; that for GUUCCGUUGGCGUAAUGGUAGCGCGUCUCCCUCCUAAGUAGAAGACUGCGGGUUCGAGUCCUGUACGGAACG, 0.527; that for GUUCCGUUGGCGUAAUGGUAGCGCGUCUCCCCCCUAAGGAGAAGACUGCGGGUUCGAGGCCCGUAUGGACCG, 0.703. Take GUUCCGUUGGCGUAAUGGUAGCGCGUCUCCCUCCCAAGGAGAAGACUGCGGGUUCGAGUCCCCUACGGAACG: the yeast fitness was 0.536. Then GUUCCGUUGGCGUAAUGGUAGCGCGACUCCCUCCUAAGGAGAAGACUGCGGGUUCGAGUCCCGUCCGGAACG, with 0.527. With GUUCCGUUGGCGUAAUGGUAGCGCGUCUCCCUCCAAAGGAGAAGACUGCGGGUUUGAGUCCCGUGCGGAACG, the yeast fitness was at most 0.5. In the case of GUUCCGUUGGCGUAAUGGUAUCGCGUCUCCCUCCUUAGGAGAAGACUGCGGGUUCGAGUCCCGUACGGAACG, the yeast fitness worked out at 0.592. For GUUCCGUUGGCGUAAUGGUAGCGCGUCCCCCUCCUAAGGAGAAGACUGCGGGUUCGAGUCCCGUACGGAACG, the yeast fitness worked out at 0.991. The result for GUUCCGUUGGCGUAAUGGUAGCGCGUCACCCUCCUAAGGAGAAGACUGCGGGUUCGAGUCCCGUACGGAACG reads 0.81; that for GUUCCGUUGGCGUAAUGGUAGCGCGUCUCCCUCCUAAGGAACAGACUGCGGGUUCGCGUCCCGUACGGGACG, 0.686.

On to GUUCCGUUGGCGUAAUGGUAGCGCGCCUUCCUCCUAAGGAGAAGACUGCGGGUUCCAGUCCCGUACGGUACG, for which the yeast fitness was at most 0.5. For GUUCCGUUGGCGUAAUGGUAUCGCGUCUCCCUCCUCAGGAGAAGCCUACGGGUUAGAGUCCCGUACGGAACG, the yeast fitness was at most 0.5. With GUUCCGUUGGCGUAAUGGUAGCGCGUCUCCCUCCUAAGCAGAAGACUGCGGGUUCGAGUCCUGUACGGAACG, the yeast fitness is at most 0.5. The result for GUUCCGUUGGCGUAAUGGUAUCGCGUCUCCCUCCUAAGGCGAAGACUGCGGGUUCAAGUCCCGUACGGAACG reads at most 0.5; that for GUUCCGUUGGCGUAAUGGUAGCGCGUCUCCCUCCUAAGGAGAAGACUCCGGGUUCGAGUCGAGUAUGGAACG, at most 0.5.

Consider GUUCCGUUGGCGUAAUGGUAGCGCGUCUCCCUCCUAAGGAGAAGACCGCGGGUUCGAGUCCCGUACGGAACG, for which the yeast fitness amounted to 0.921.

Consider GUUCCGUUGGCGUAAUGGUAGCGCGUCUCCCUCCUAAGGAGAAGACAGCGGGUUCGAGUCCCGUACGGAACG, for which the yeast fitness is 0.822. As to GUUCCGUUGGCGUAAUGGUAUCGCGUCUCCCUCCUAAGGCGAAGACUGCGGGUUCGCGUCCCGUACGGAUCG, the yeast fitness is at most 0.5. As for GUUCCGUUGGCGUAAUGGUAGCGCGUCUCCCGCCUAAGGACAAGACUGCGGGUUCGAGUCCCGUACGGAACG, the yeast fitness was at most 0.5. The result for GUUCCGUUGGCGUAAUGGUAGCGCGUCACUCUCCUAAGGAGAAGACUGCGGGUUCGAGUCCCGUACGGAACG reads at most 0.5; that for GUUCCGUUGGCGUAAUGGUAGCGCGGCUCCCUCCUAAGGAGAAGACUGCGCGUUCGAGUCCCGUACGGAACG, at most 0.5. Then GUUCCGUUGGCGUAAUGGUAGCGCGUCUCCCUCCUAAGGAGAAGACUGCGGGUUCGAGUCCCGUACGAAACG, with 1.01; and GUUCCGUUGGCGUAAUGGUAGCGCGUCUCCCUCCUAAGGAGAAGACUGCGGGUUCAAGUCCCGUGUGGAACG, with 0.638; and GUUCCGUUGGCGUAAUGGUAUCGCGUCUCCCUCCUAUGGAGACGACUGCGGGUUCGAGUCUCGUACGGAGCG, with 0.517. On to GUUCCGUUGGCGUAAUGGUAGCGCGUCUCCCUCCUAAGGACAAGACUGCGGGUUCGAGUCCCGUACGGAACG, for which the yeast fitness is 0.997. The result for GUUCCGUUGGCGUAAUGGUAUCGCGUCUCCCUCCUCAGGAGAAGACUGCGGGUUCCAGUCCCGUACGGAACG reads at most 0.5.

Turning to GUUCCGUUGGCGUAAUGGUAGCGCGUCUCCCUCCAAAGGAGAUGACUGCGGGUUCGAGCCCCGUACGGAACG, the yeast fitness is at most 0.5. Then GUUCCGUUGGCGUAAUGGUAGCGCGUCUCCCUCCUAAGGAGAAGACUGCGAGUUCGAGUCCCGUACGGAACG, with 0.836; and GUUCCGUUGGCGUAAUGGUAGCGCGUCUCCCUCCUAAGGAGAAGACUGCGCGUUCGAGUCCCGUACGGAACG, with 0.647. As to GUUCCGUUGGCGUAAUGGUAGCGCGUCUCCCUCCUAAGGAGAAGACAACGGGUUCGAGUCCCGUUCGGAACG, the yeast fitness is at most 0.5. Turning to GUUCCGUUGGCGUAAUGGUAGCGCGUCUCCCUCCUAAGGAGAAGACUGCGGAUUCGUGUCCCGUACCGAACG, the yeast fitness is at most 0.5. Take GUUCCGUUGGCGUAAUGGUAUCGCGUCUCCCUCCUGAGGAGAAGACCGCGGGUUCGAGACCCGUACGGAACG: the yeast fitness came to 0.729. For the variant GUUCCGUUGGCGUAAUGGUAUCGCGUCUCCCUCCUAUGGAGAAGCCUGCGAGUUCGAGUCCCGUACAGAACG, the yeast fitness came to 0.67.

In the case of GUUCCGUUGGCGUAAUGGUAGCGCGUCUCCCUCCUAAGGAGAAGACUGCGGGUUCGACUCCCGUUCGGAACG, the yeast fitness came out at 1.18. As to GUUCCGUUGGCGUAAUGGUAGCGCGUCUCCCCCCUAAGGAGAAGACUGCGGGUUCGAGUCCCGUACGGAACG, the yeast fitness was determined as 1.03. As for GUUCCGUUGGCGUAAUGGUAGCGCGUCUCCCUCCUAAGGAGAAGACUGCGGGUACGAGUCCUGUGCGAAACG, the yeast fitness was at most 0.5. Regarding GUUCCGUUGGCGUAAUGGUAGCGCGUCUCCCUCCUAAGGAGAAGACUGCGGAUUCGGGUCCCGUAGGGAACG, the yeast fitness is at most 0.5. For GUUCCGUUGGCGUAAUGGUAUCGCGUCUCCCUCCUGAGGAGAUGACUGCGGGUUCGAGUCCCGAACGGAACG, the yeast fitness is at most 0.5. Regarding GUUCCGUUGGCGUAAUGGUAGCGCGUCUCCCUCCUAAGGAGAAGACUGCGUGUUCGAAUCCCGUACGGAACG, the yeast fitness came out at 0.777. For the variant GUUCCGUUGGCGUAAUGGUAGCGCGUCUCCCUCCUAAGGAGAAGACUGCGGGUUCGAAUCCCGUACGGAACG, the yeast fitness was 1.01. Regarding GUUCCGUUGGCGUAAUGGUAGCGCGUCUCCCUCCUAAGGAGAAGACUGCGGGUUCGAGUCCCGUACUGAACG, the yeast fitness was determined as 0.87. The result for GUUCCGUUGGCGUAAUGGUAGCGCGUCUCCCUCCUAAGGAGAAGACUGCGGGAUCGUGUCCCGUACGGAACG reads 0.516; that for GUUCCGUUGGCGUAAUGGUAGCGCGUCUCCCUCCUAAGGAGAAGACUGCGGGUUCGAGUCCCGCACGGAACG, 0.864. In the case of GUUCCGUUGGCGUAAUGGUAGCGCGUCACUCUCCUAAGGAGAAGACUGCGGGUUCGAGUCCAGUACGGAACG, the yeast fitness came to 0.744.
